By Ki is commonly meant the dissociation constant of the complex between target and ligand, obtained from inhibition or displacement. Higher therefore signals a looser hold on the target. One may read the inhibition as the percentage by which the read-out fell short of the control. The term IC50 denotes the concentration that inhibits the measured activity by half.

Drawing on ChEMBL document CHEMBL1143166, “Derivatives of 4-amino-6-hydroxy-2-mercaptopyrimidine as novel, potent, and selective A3 adenosine receptor antagonists” (J Med Chem, 2008), this text covers Ki, inhibition and IC50 for 19 compounds.

The target in assay [1] is T1, Adenosine receptor A1 (Homo sapiens, UniProt P30542).
T1 sequence (P30542 whole entry): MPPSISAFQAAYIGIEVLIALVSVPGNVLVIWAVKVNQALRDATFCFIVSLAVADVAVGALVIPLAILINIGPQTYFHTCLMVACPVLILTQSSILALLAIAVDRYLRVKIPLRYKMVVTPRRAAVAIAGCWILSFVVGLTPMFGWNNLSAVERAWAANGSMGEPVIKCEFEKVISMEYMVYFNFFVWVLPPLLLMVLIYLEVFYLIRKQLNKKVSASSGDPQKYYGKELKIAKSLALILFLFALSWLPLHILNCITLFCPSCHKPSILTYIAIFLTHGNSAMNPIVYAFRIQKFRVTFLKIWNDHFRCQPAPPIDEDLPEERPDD
Briefly: Displacement of […] from human adenosine A1 receptor expressed in CHO cells. It is filed as cell-based. For orientation: Displacement assays read how much labelled ligand stays bound in the presence of the test substance.

The target in assay [2] is T2, Adenosine receptor A2a (Homo sapiens, UniProt P29274). Briefly: Displacement of [3H]NECA from human adenosine A2A receptor expressed in CHO cells at 10 uM. It is filed as cell-based. The gist of the method: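 Membranes (80 µg) from hA2A-expressing CHO cells incubated 90 min at 25 °C in 50 mM Tris-HCl, 2 mM MgCl2, 2 U/mL ADA, pH 7.4, with 30 nM [3H]NECA and compound at 10 µM. Nonspecific binding defined with 100 µM NECA.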
T2 sequence (P29274 whole entry): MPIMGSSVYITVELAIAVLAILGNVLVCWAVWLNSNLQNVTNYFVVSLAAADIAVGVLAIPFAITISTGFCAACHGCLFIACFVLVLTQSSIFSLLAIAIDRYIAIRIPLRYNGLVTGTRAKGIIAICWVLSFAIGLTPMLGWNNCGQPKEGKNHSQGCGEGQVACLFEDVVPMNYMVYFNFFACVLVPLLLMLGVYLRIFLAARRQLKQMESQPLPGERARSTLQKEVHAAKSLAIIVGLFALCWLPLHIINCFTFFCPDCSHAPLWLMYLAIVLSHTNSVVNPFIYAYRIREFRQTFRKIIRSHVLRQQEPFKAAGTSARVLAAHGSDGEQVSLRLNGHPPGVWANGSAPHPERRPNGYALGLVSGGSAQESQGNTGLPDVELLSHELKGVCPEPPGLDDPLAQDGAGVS

Assay [3] has as its target T3, Adenosine receptor A3 (Homo sapiens) (UniProt P0DMS8).
T3 sequence (whole entry): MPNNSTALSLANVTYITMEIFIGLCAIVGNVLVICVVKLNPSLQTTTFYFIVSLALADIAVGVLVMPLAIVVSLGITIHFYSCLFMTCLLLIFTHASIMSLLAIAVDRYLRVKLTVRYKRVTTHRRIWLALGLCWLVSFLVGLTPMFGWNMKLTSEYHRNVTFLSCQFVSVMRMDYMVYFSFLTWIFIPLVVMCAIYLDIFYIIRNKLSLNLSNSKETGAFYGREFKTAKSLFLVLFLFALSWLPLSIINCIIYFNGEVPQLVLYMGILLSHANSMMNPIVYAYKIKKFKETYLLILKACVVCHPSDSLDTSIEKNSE
Briefly: Displacement of [125I]AB-MECA from human adenosine A3 receptor expressed in CHO cells at 1 uM. The class given is cell-based.

The target in assay [4] is T4, Adenosine receptor A1 (Homo sapiens) (UniProt P30542).
T4 sequence (whole entry): T1 sequence (P30542 whole entry)
Briefly: Displacement of […] from human adenosine A1 receptor expressed in CHO cells at 10 uM. The class given is cell-based. In a few lines:
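Membranes (50 µg protein) from CHO cells stably expressing hA1 incubated 180 min at 25 °C in 50 mM Tris-HCl, 2 mM MgCl2, 2 U/mL ADA, pH 7.4, with 3 nM [3H]DPCPX and compound at 10 µM. Nonspecific binding defined with 50 µM R-PIA.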

For assay [5], the target named is T5, Adenosine receptor A2b (Homo sapiens, UniProt P29275).
T5 sequence (P29275 whole entry): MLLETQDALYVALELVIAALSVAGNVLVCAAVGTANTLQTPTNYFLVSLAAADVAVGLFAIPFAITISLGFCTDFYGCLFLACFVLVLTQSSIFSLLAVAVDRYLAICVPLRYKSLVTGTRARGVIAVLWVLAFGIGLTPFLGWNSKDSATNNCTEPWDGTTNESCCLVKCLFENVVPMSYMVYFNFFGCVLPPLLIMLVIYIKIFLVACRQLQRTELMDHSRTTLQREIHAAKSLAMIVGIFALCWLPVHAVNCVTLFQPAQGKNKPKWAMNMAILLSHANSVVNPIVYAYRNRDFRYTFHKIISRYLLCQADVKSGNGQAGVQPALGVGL
The assay can be described thus: Antagonist activity at human adenosine A2B receptor expressed in CHO cells assessed as inhibition of NECA-mediated cAMP accumulation. It is filed as functional, cell-based. In a few lines:
(§1)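 hA2B-transfected CHO cells grown 48 h after plating, then preincubated 15 min at 37 °C in DMEM with Ro20-1724 (20 µM) and ADA (1 U/mL). Compound (1 nM–10 µM; single-point 10 µM) given 15 min at 37 °C, then 100 nM NECA. Stopped with 0.4 N HCl, neutralized with KOH. cAMP by competitive binding to bovine adrenal binding protein with [3H]cAMP. Mean ± SEM, four experiments in triplicate.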

In assay [6] the target is T6, Adenosine receptor A2b (Homo sapiens) (UniProt P29275).
T6 sequence (whole entry): T5 sequence (P29275 whole entry)
Briefly: Antagonist activity at human adenosine A2B receptor expressed in CHO cells assessed as inhibition of NECA-mediated cAMP accumulation at 10 uM. The class given is functional, cell-based. In a few lines: as §1
(In general: cAMP levels reflect the balance of adenylyl cyclase and phosphodiesterase activity.)

In assay [7] the target is T2, Adenosine receptor A2a. Briefly: Displacement of [3H]NECA from human adenosine A2A receptor expressed in CHO cells. It is filed as cell-based.

In the case of `CCCSc1nc(NC(C)=O)cc(OCc2cccc(Cl)c2)n1`, in assay [1], the Ki is 582 nM. For the same compound, the inhibition in assay [2] worked out at 41%.
On to `COc1cc(NC(C)=O)nc(SC)n1`, for which the inhibition was found to be 49% in assay [3], 30% in assay [4] and 29% in assay [2].
As to `CCCSc1nc(NC(C)=O)cc(OCc2ccc(Cl)cc2)n1`, the half-maximal inhibitory concentration (IC50) in assay [5] was more than 10000 nM. The inhibition in assay [4] was 17%; in assay [6] it was 0%; in assay [2] it was 43%.
As to `CCCSc1nc(NC(C)=O)cc(OCC2CCCCC2)n1`, the figures for the inhibition in assay [4] and in assay [2] were 43% and 33%, respectively.
For `CCCSc1nc(NC(=O)CC)cc(OC)n1`, the inhibition constant Ki in assay [1] came to 486 nM. The inhibition in assay [2] worked out at 4%.
`CCCOc1cc(NC(C)=O)nc(SC)n1` came in with a Ki in assay [7] of 1120 nM. In addition, the inhibition in assay [4] amounted to 7%.
With `CCCSc1nc(NC(C)=O)cc(OC)n1`, the inhibition in assay [4] turned out to be 43%; in assay [2], 10%.
The matching figures for `CCCCSc1nc(NC(C)=O)cc(OCc2ccc(Cl)cc2)n1`: 0% and 26%.
The matching figures for `CCCOc1cc(NC(C)=O)nc(SCc2ccccc2)n1`: 34% and 23%.
As to `CCCSc1nc(NC(C)=O)cc(OCc2ccc(Cl)cc2Cl)n1`, the results for the inhibition in assay [4] and in assay [2] were 46% and 29%, respectively.
With `CCCOc1cc(NC(=O)CC)nc(SCCC)n1`, the Ki stood at 71 nM in assay [7] and 1460 nM in assay [1].
With `CCCSc1nc(NC(C)=O)cc(OCc2ccc(OC)cc2)n1`, the concentration for half-maximal inhibition (IC50) in assay [5] is more than 10000 nM. The compound further returned an inhibitory constant (Ki) in assay [1] of 2440 nM. Moreover, the figures for the inhibition in assay [6] and in assay [2] were 0% and 47%, respectively.
The like results for `CCSc1nc(NC(C)=O)cc(OCc2ccc(Cl)cc2)n1` were, in that order, more than 10000 nM, 4480 nM, 10% and 56%.
In assay [7], `CCCOc1cc(NC(=O)CC)nc(SC)n1` registered a Ki of 398 nM. For the same compound, the inhibition in assay [4] is 19%.
Turning to `CCC(=O)Nc1cc(OC)nc(SC)n1`, the inhibition in assay [3] amounted to 51%; in assay [4], 2%; in assay [2], 21%.
For `CCCSc1nc(NC(C)=O)cc(OCc2ccccc2Cl)n1`, the results for the inhibition constant Ki in assay [7] and in assay [1] were 4150 nM and 1840 nM, respectively.
`CCCOc1cc(NC(C)=O)nc(SCCC)n1` yielded a Ki in assay [1] of 5470 nM. In assay [2], this compound returned an inhibition of 30%.
`CCCSc1nc(NC(C)=O)cc(OCCc2ccccc2)n1`: the IC50 in assay [5] is more than 10000 nM. Further, the affinity in assay [1], expressed as Ki, was 2080 nM. For the same compound, the inhibition turned out to be 13% in assay [6] and 27% in assay [2].
In turn, `CCCSc1nc(NC(C)=O)cc(OCc2ccccc2)n1` displayed a Ki in assay [1] of 2440 nM. The same compound returned an inhibition in assay [2] of 36%.
